{
  "source": "paper PMC7610535",
  "about": "(Nature chemical biology, 2020)",
  "key": {"AURORA-B": {"molecular_target": "AURORA-B (Homo sapiens, UniProt Q96GD4)", "sequence (Q96GD4 whole entry)": "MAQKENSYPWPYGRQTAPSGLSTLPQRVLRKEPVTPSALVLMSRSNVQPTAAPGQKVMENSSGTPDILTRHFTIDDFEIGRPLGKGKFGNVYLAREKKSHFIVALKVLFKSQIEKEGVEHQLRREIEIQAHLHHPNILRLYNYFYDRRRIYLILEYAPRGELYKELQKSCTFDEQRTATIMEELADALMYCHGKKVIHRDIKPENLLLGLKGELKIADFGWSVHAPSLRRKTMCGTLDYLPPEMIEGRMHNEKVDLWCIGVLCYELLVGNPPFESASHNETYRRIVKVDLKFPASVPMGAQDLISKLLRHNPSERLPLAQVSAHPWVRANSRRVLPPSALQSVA", "experiment": "AURORA-B-NanoLuc target engagement assay", "format": "binding", "conditions": "AURORA-B EC50 (µM), HEK293 cells, energy transfer probe, 2 hours, mean ± s.e.m, n = 2"}, "AURORA-A": {"molecular_target": "T1, AURORA-A (Homo sapiens, UniProt O14965)", "T1 sequence (O14965 1-403)": "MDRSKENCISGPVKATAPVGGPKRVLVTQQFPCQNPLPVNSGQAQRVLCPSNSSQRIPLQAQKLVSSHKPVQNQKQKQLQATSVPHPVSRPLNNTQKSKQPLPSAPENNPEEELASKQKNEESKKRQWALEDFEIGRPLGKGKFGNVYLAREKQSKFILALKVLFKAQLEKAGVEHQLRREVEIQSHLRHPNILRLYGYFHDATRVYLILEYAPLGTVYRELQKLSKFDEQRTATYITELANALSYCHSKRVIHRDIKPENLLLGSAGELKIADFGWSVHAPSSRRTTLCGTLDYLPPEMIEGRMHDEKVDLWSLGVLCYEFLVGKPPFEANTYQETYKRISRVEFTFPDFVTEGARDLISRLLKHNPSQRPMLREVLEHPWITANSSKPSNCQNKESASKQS", "experiment": "Quantitative SILAC mass spectrometry: AURORA-A level in MV4-11 cells", "format": "cell-based", "conditions": "0.1 µM, 6 hours"}, "[1]": {"molecular_target": "AURORA-A-CEREBLON complex (Homo sapiens, UniProt O14965+Q96SW2)", "sequence (Q96SW2 whole entry, one chain of several)": "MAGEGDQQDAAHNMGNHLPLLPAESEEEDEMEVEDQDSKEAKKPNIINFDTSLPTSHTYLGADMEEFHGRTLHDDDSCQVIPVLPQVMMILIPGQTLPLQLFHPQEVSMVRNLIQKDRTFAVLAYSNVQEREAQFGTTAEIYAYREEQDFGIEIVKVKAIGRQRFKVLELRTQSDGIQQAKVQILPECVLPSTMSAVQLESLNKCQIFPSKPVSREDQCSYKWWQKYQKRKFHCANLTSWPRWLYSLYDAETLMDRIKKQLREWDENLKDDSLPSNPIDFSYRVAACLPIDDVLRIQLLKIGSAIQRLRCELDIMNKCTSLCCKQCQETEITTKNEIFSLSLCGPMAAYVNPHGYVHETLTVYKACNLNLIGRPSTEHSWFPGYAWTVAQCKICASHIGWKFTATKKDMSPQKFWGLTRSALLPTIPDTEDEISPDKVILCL", "sequence (Q16531 whole entry partner, one chain of several)": "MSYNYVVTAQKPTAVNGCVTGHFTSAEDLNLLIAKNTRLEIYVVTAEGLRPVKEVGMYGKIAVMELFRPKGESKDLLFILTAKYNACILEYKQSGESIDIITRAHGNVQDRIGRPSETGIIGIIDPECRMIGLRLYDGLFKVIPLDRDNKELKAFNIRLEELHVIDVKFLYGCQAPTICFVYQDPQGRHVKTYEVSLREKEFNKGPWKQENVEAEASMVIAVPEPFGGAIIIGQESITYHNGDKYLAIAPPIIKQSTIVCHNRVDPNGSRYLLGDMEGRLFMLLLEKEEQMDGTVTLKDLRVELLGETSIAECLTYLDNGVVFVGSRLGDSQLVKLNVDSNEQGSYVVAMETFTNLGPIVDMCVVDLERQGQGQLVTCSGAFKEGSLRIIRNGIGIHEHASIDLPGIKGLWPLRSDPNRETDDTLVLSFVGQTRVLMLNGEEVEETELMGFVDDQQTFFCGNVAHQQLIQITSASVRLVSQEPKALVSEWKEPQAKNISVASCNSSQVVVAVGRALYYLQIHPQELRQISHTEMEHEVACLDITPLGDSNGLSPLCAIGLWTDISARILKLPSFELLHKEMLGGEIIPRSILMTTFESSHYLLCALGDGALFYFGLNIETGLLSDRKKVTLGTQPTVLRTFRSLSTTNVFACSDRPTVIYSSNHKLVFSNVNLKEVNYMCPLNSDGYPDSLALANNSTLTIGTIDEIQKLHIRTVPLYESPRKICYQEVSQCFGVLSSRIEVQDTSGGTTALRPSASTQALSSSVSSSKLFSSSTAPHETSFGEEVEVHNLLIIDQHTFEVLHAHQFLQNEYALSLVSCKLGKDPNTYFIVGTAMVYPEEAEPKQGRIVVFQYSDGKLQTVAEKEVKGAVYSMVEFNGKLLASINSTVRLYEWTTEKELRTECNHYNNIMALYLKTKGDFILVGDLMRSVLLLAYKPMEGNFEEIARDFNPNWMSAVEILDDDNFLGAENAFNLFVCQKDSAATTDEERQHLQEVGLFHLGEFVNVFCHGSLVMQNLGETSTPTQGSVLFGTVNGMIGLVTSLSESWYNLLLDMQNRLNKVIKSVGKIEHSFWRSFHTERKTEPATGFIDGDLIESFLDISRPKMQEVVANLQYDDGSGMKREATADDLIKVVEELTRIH", "experiment": "HA immunoprecipitation of AURORA-A, co-precipitated CEREBLON", "format": "binding", "conditions": "MV4-11 cell extracts, 0.5 µM degrader"}, "MV4-11 cells": {"system": "MV4-11 cells", "experiment": "BrdU/PI flow cytometry, cell cycle distribution of MV4-11 cells", "format": "cell-based, human", "conditions": "0.5 µM, 12 hours", "outline": "(§1)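 Cells were pulsed with 10 µM BrdU for 1 h, washed in ice-cold PBS and fixed overnight in 80% ethanol at −20 °C. After a 1% BSA/PBS-T wash, they were stained 30 min at 37 °C with RNase A (24 µg/ml) and propidium iodide (54 µM), then analysed by flow cytometry. For IMR5, the EtOH-treated cells of the doxycycline-inducible line served as the non-overexpressing cells.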"}, "IMR5 cells": {"system": "IMR5 cells", "experiment": "BrdU/PI flow cytometry, cell cycle distribution of IMR5 cells", "format": "cell-based, human", "conditions": "IMR5 cells without ectopic AURORA-A, 1 µM, 18 hours", "outline": "as §1"}, "[2]": {"experiment": "alamarBlue cell viability assay, MV4-11 cells", "format": "cell-based", "conditions": "human", "outline": "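MV4-11 cells (6 x10^3 per well) were exposed for various times, with compound refreshed every 24 h. Viability was read with alamarBlue HS reagent as fluorescence (excitation 550 nm, emission 600 nm).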"}, "AURORA-A^P191W": {"molecular_target": "T2, AURORA-A^P191W (Homo sapiens, UniProt O14965, P191W)", "T2 sequence (O14965 1-403 P191W)": "T1 sequence (O14965 1-403) with P191W", "experiment": "HiBiT assay of AURORA-A^P191W in MV4-11 cells", "format": "cell-based", "conditions": "6 hours", "outline": "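HiBiT-tagged wild-type or mutant AURORA-A was expressed stably in MV4-11 cells (infected twice, 24 h apart, selected 72 h after infection). Cells were exposed to serial dilutions of the test compound for 6 h and lysed with lytic detection reagent containing the LgBiT fragment. Luminescence was then read. DC50 and DCmax were derived from the concentration–response data.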"}, "AURORA-A^D274N": {"molecular_target": "T3, AURORA-A^D274N (Homo sapiens, UniProt O14965, D274N)", "T3 sequence (O14965 1-403 D274N)": "T1 sequence (O14965 1-403) with D274N", "experiment": "Immunoblot of HA-tagged kinase-dead AURORA-A^D274N", "format": "cell-based", "conditions": "1 µM, 18 hours"}, "AURORA-A^T217D": {"molecular_target": "T4, AURORA-A^T217D (Homo sapiens, UniProt O14965, T217D)", "T4 sequence (O14965 1-403 T217D)": "T1 sequence (O14965 1-403) with T217D", "experiment": "Immunoblot of HA-tagged AURORA-A^T217D in IMR5 cells", "format": "cell-based", "conditions": "24 hours", "outline": "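IMR5 cells expressing HA-tagged AURORA-A T217D or wild-type AURORA-A were exposed to graded concentrations for 24 h. RIPA lysates (20 min, 4 °C) were cleared and BCA-quantified. Equal protein was resolved by Bis-Tris PAGE and transferred to PVDF. Membranes were blocked 1 h in 5% milk/TBS-T and probed for HA-tagged AURORA-A overnight at 4 °C.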"}, "[3]": {"molecular_target": "AURORA-B^R160L,E162T,K165R (Homo sapiens, UniProt Q96GD4, E161T/K164R/R159L)", "sequence (Q96GD4 1-345 isoform Q96GD4-5 R160L/E162T/K165R)": "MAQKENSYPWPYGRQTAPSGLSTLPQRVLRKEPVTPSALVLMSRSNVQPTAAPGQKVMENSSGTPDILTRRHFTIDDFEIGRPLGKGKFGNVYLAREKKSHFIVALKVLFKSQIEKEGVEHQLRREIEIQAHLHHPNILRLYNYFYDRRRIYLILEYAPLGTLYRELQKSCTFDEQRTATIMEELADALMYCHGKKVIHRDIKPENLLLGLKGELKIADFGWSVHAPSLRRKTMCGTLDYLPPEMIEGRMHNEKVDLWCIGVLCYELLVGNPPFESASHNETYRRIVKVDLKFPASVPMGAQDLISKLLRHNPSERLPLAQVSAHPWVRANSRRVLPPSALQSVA", "experiment": "Immunoblot of HA-tagged AURORA-B swap mutant x3 in MV4-11 cells", "format": "cell-based", "conditions": "6 hours"}, "AURKA": {"molecular_target": "T5, AURKA (Homo sapiens, UniProt O14965)", "T5 sequence (O14965 1-403)": "T1 sequence (O14965 1-403)", "experiment": "Kinobead selectivity profiling: AURKA", "format": "binding"}},
  "note": "Substitutions are numbered along the chain they refer to.",
  "data": [
    {"smiles": "COc1cc(Nc2ncc3c(n2)-c2ccc(Cl)cc2C(c2c(F)cccc2OC)=NC3)ccc1C(=O)NCCOCCOCCNC(=O)COc1cccc2c1C(=O)N(C1CCC(=O)NC1=O)C2=O", "note": "(stereo not drawn) [JB170]", "values": [
      {"measurement": "EC50", "setting": "AURORA-B", "value": 1.4, "unit": "µM"},
      {"measurement": "decrease of AURORA-A levels compared to alisertib-treated cells", "setting": "AURORA-A", "value": 73, "unit": "%"},
      {"measurement": "decrease of AURORA-A levels compared to untreated cells", "setting": "AURORA-A", "value": 57, "unit": "%"},
      {"measurement": "CEREBLON co-precipitation with HA-tagged AURORA-A", "setting": "[1]", "value": "efficient CEREBLON co-precipitation"},
      {"measurement": "cell cycle distribution", "setting": "MV4-11 cells", "value": "delayed or arrested S-phase progression"},
      {"measurement": "cell cycle distribution", "setting": "IMR5 cells", "value": "induced an accumulation of BrdU-negative cells in S-phase, but did not induce G2/M arrest"},
      {"measurement": "viability at 72 h, 1 µM", "setting": "[2]", "value": 32, "unit": "%"},
      {"measurement": "JB170-mediated depletion of AURORA-A^P191W", "setting": "AURORA-A^P191W", "value": "abolished JB170-mediated depletion"},
      {"measurement": "depletion of AURORA-A^D274N", "setting": "AURORA-A^D274N", "value": "depleted by JB170 to a similar degree as the unmutated protein"},
      {"measurement": "JB170-mediated depletion of AURORA-A^T217D", "setting": "AURORA-A^T217D", "value": "largely abrogated"},
      {"measurement": "JB170-mediated degradation of AURORA-B^R160L,E162T,K165R with respect to AURORA-A", "setting": "[3]", "value": "strongly attenuated"},
      {"measurement": "Kd", "setting": "AURKA", "value": 99, "unit": "nM"}
    ]}
  ]
}
